Rows were chosen to be rich in hits. Some 1.7% of all compounds tested hit in one or more screens of this group.
IDE cell activ: activators of human insulin-degrading enzyme in cells; 0.073% of 340,000 active; P14735; activation, % at 5.96 µM; HEK cells, FAbeta-B cleavage, fluorescence polarization; 0% vehicle, 100% cell-free pure enzyme wells;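 active = activation above the mean of all tested compounds plus 3 SD, set per screening campaign, cut at about 17% in these data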
CSN deneddyl inh: CSN deneddylation inhibition | AID 651999 | Q92905 | inhibition, % at 12.5 µM | Purified CSN, SCF-Nedd8-OG deneddylation, fluorescence polarization | 0.38% of 360,000 active;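 active = pattern-corrected inhibition above about 35%, with an unprinted fluorescence ratio check between 0.5 and 1.5, limit read from the data, passing the limit was not always enough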
Target sequence (Q92905 whole entry, looked up, one chain of several): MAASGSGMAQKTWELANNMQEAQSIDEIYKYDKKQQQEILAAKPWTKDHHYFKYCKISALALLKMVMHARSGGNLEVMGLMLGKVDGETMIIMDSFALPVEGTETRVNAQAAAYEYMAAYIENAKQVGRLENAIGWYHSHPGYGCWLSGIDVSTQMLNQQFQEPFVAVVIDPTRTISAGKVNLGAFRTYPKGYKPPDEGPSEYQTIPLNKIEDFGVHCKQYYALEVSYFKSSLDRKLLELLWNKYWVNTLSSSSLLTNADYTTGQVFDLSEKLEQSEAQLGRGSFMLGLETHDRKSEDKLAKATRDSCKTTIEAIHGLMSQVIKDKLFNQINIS
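Material: purified human Csn5 enzyme expressed in HEK293T cells / Medium: Tris buffer pH 7.5, NaCl, DTT, Tween-20, trehalose, ovalbumin / Compound dosing: 12.5 µM single point / Schedule: 90 min incubation of compound, enzyme and substrate at room temperature / Signal: fluorescence polarization of the substrate / Control set: no-enzyme wells high, enzyme-with-substrate wells low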
HNF4A DNA FP: change in binding of human HNF4 alpha to DNA; P41235; HNF4a-FITC DNA binding, fluorescence polarization, 1 h; activity change, % at 10 µM; 0.3% of 360,000 active; AID 1224865; in the data active = activity change above about 30%, passing the limit was not always enough
Rpn11 inh: blocks the human proteasome subunit Rpn11 | O00487 | human 26S proteasome, Ub4-pepOG fluorescence polarization; 20S core pre-blocked with epoxomicin | inhibition, % at 20 µM | 0.59% of 360,000 active | AID 588493;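 active = inhibition at 20 µM, scaled to each plate's controls, above about 33%, limit read from the data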
Target sequence (O00487 whole entry, looked up): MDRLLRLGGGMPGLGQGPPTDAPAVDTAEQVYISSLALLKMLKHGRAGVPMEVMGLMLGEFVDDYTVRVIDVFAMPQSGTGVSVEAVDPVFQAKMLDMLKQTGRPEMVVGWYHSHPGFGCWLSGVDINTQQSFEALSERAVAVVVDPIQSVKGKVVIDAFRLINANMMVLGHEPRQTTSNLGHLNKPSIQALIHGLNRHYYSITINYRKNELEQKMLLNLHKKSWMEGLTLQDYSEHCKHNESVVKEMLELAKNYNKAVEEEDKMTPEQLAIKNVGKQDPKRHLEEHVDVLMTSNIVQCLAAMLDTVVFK
IDE inh: inhibits human insulin-degrading enzyme in HEK cells; 0.41% of 320,000 active; P14735; inhibition, % at 5.59 µM; AID 434962; FAbetaB cleavage, fluorescence polarization;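 active = percent inhibition above the average of all tested compounds plus 3 SD, set per screening campaign, cut at about 16% in these data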;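 note: IDE supplied by intact live HEK cells; FP after avidin binding of uncleaved biotin substrate so inhibition keeps polarization high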
TPT1 inhibitor: C. albicans TPT1 enzyme inhibition; recombinant caTPT1, FP RNA substrate dephosphorylation; inhibition, % at 5 µM; 0.81% of 300,000 active;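 active = inhibition above the mean of all tested compounds plus 3 SD, set per screening campaign, cut at about 24% in these data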
Hits are given with their value; n = inactive; x = not tested or not shown; ! = not active in a repeat.

SMILES	IDE cell activ	CSN deneddyl inh	HNF4A DNA FP	Rpn11 inh	IDE inh	TPT1 inhibitor
COc1cc(CNCCc2ccccc2)ccc1OCC(=O)NC(C)(C)C	n	106	n	n	n	n
O=C1/C(=C/c2ccccc2)Oc2cc(OC(=O)N3CCOCC3)ccc21	n	n	n	n	n	n
CCOC(=O)C1CCN(C(=O)c2cc(C)n(C(C)(C)C)n2)CC1	n	n	n	n	n	n
CCOc1ccccc1NC(=S)Nn1cnnc1	n	n	n	n	n	n
OCCC1CN(Cc2cc3c(cc2Cl)OCO3)CCN1C1CCCCC1 (stereo not given)	n	n	n	n	n	n
CCOc1ccc(-c2nn(-c3ccccc3)cc2/C=C2\SC(N)=NC2=O)cc1C	n	n	57	n	n	n
Cc1ccc(-c2nnc(Nc3ccc4c(c3)OCO4)c3ccccc23)cc1S(=O)(=O)NCCO	n	n	n	n	n	n
O=C(CSc1ccc2ccccc2n1)Nc1nsc(-c2ccc(Cl)cc2)n1	n	54	n	n	n	n
OC(CN1CCNCC1)Cn1ccc2ccccc21 (stereo not given)	x	x	x	x	18	n
CC(=O)c1ccc(NC(=O)c2cn(-c3ccccc3)nc2-c2ccncc2)cc1	n	n	n	n	n	n
CCCCCC(=O)OCc1ccc(C2=CC(=O)CC(C)(C)C2=O)cc1	x	n	n	n	x	x
Cc1ccsc1C(=O)C1CCCN(Cc2cc(F)ccc2-n2cccn2)C1 (stereo not given)	n	n	n	n	n	n
c1ccc2c(c1)[nH]c1c(N3CCSCC3)ncnc12	n	n	n	n	n	n
CCn1c(SCC(=O)N/N=C/c2ccccc2OCC(=O)O)nnc1-c1ccc(C)cc1	n	n	n	n	n	n
COc1cc(NC(=O)Cc2ccccc2)ccc1NC(=O)c1ccccc1	n	n	n	n	n	n
FC(F)(F)c1cc(CCN2CCNC[C@H]2Cc2cccc3ccccc23)cc(C(F)(F)F)c1	19.9	n	n	n	n	n
O=C1c2ccccc2S(=O)(=O)c2cc(C(=O)N3CCN(c4ccccc4)CC3)ccc21	n	n	n	n	n	n
Cc1cc(OCCCCn2ccnc2)cc(C)c1Cl	n	n	n	n	n	n
O=C1Nc2ccccc2C(=O)N(c2ccc3c(c2)OCCO3)C1C(=O)NC1CC1 (stereo not given)	x	n	n	x	x	x
O=C(CN1C(=O)NC2(CCc3ccccc32)C1=O)c1c[nH]c2ccccc12 (stereo not given)	n	n	n	n	n	n
C(C#CCCCCCCCCC[n+]1ccccc1)#CCCCCCCCCC[n+]1ccccc1	n	35!	77	n	n	n
COc1ccc(NC(=O)/C(=C\c2ccncc2)NC(=O)c2ccccc2)cc1	n	50	n	n	n	n
Cc1ccc(F)cc1NC(=O)N1CCN(c2ccnc3cc(Cl)ccc23)CC1	n	n	n	n	n	n
Clc1cc(Cl)c2nc(N3CCCC3)sc2c1	n	41	n	n	n	n
CC(=O)N1CCN(c2ccnc3cc(Cl)ccc23)CC1	n	n	n	n	n	n
SMILES	IDE cell activ	CSN deneddyl inh	HNF4A DNA FP	Rpn11 inh	IDE inh	TPT1 inhibitor
CC1(C)N=C(N)N=C(N)N1c1ccc(OCC(=O)Nc2ccccc2)c(Cl)c1	x	n	n	n	x	x
COc1ccc(/C=C/C(=O)c2ccc(OC)cc2OC)cc1	n	n	n	n	n	n
CC(C)(O)C#Cc1ccccc1C(=O)NC(CC(N)=O)C(=O)O (stereo not given)	18	n	n	n	n	n
COc1ccc(N=C2S/C(=C\c3ccc(OCC(=O)O)cc3)C(=O)N2CCc2c[nH]c3ccccc23)cc1	n	35.6	n	n	x	x
Cc1ccc(C2=NOC(C)(c3nnc(-c4ccc(Cl)cc4)o3)C2)cc1 (stereo not given)	n	n	36	n	n	n
CCOC(=O)C1(CC2CC2)CCN(Cc2cnc(N(C)C)s2)CC1	17	n	n	n	n	n
CCOc1ccc(N2CC(C(=O)OC)CC2=O)cc1 (stereo not given)	n	n	50	n	n	n
COc1cc(C#N)c(NS(=O)(=O)c2ccc3[nH]c(=O)sc3c2)cc1OC	n	n	n	n	n	n
CN(C)c1cc(-c2ccc(Cl)cc2Cl)oc(=O)c1Cl	n	n	n	n	n	n
O=C1/C(=C\c2ccco2)SC(=S)N1Cc1ccccc1	n	n	n	n	n	n
N#CCSc1nc2c(sc(=S)n2Cc2ccco2)c(=O)n1-c1ccc(F)cc1	n	n	58	n	n	n
Cc1sc2c(c1C)C(=O)/C(=C\Nc1ccncc1)S(=O)(=O)N2C	n	35.0	n	n	n	n
CCc1nnc(NS(=O)(=O)c2ccc(NS(=O)(=O)c3ccccc3[N+](=O)[O-])cc2)s1	n	n	n	n	n	n
CCN(CC(=O)Nc1ccc(C(=O)OC)cc1)C1CCCCC1	n	n	n	n	n	n
Cc1cc([N+](=O)[O-])cc(C)c1OCC(=O)N/N=C/c1ccc(OC(=O)c2ccccc2Br)cc1	n	n	n	n	n	n
COC(=O)Cn1c(C)c(/C=C/c2cc[n+](C)cc2)c2ccccc21	n	69.5	n	x	x	x
CC1(C)N=C(N)N=C(N)N1c1ccc(OCCCOc2ccccc2)c(Cl)c1	n	n	50	n	n	n
CC(C)CCn1nnnc1CN1CCN(c2ccccc2)CC1	18	n	n	n	n	n
N#CC1=C(N)SC(N)=C(C#N)C1CCC1CCCCC1	x	x	x	x	n	110
COc1cccc(C(=O)NC2CC3CCCC(C2)N3CC(=O)Nc2ccccc2)c1 (stereo not given)	n	62.1	n	n	n	n
CCCCCCCC(=O)N/N=C(\C)c1cccnc1	n	58	n	n	n	n
COc1ccc(S(=O)(=O)N2CCCC(C(=O)NC3CC3)C2)cc1Cl (stereo not given)	n	n	n	n	n	n
O=C1/C(=C/c2ccncc2)SC(=S)N1C1CCCCC1	n	n	n	n	n	n
Cc1ccc(S(C)(=O)=O)cc1C(=O)OCC(=O)N1CCCC1=O	n	n	n	n	x	x
COc1cccc(C(=O)N2CCN(C(=O)C3COc4ccccc4O3)CC2)c1 (stereo not given)	n	n	n	n	n	n
SMILES	IDE cell activ	CSN deneddyl inh	HNF4A DNA FP	Rpn11 inh	IDE inh	TPT1 inhibitor
O=C(OCc1csc(Nc2ccccc2)n1)c1ccc(Cl)cc1	n	n	n	n	n	n
CCCCCCCCN1C(=O)[C@H](CC(=O)NCCCN2CCCC2=O)C[C@@]2(C(=O)OC)CCCCC=C12	x	48	n	x	x	x
C=CCN1CC(C(=O)N2CCC(Cc3ccc(Cl)cc3)(C(=O)OCC)CC2)CC1=O (stereo not given)	n	n	36	n	n	n
Cc1cc(Cl)ccc1NC(=O)CSc1nnc(Cc2cccs2)n1Cc1ccco1	n	n	41.8	n	n	n
COc1ccc(N/C=C2/Sc3ccccc3NC2=O)cc1	n	n	n	n	n	n
CC(C)(C)NC(=O)C(c1ccc(-c2ccccc2)cc1)n1c(=O)c(-c2ccco2)nc2ccccc21 (stereo not given)	x	n	46.0	x	x	x
